{
  "source": "ChEMBL document CHEMBL4118104",
  "about": "“Design, Synthesis, and Evaluation of Orally Bioavailable Quinoline-Indole Derivatives as Innovative Multitarget-Directed Ligands: Promotion of Cell Proliferation in the Adult Murine Hippocampus for the Treatment of Alzheimer's Disease” (J Med Chem, 2018)",
  "type_in_all_cases": "ADME, organism-based",
  "key": {"[1]": {"experiment": "Half life in Sprague-Dawley rat at 5 mg/kg, iv administered as single dose by LC-MS/MS analysis", "settings": "in vivo", "in_short": "(§1)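 SD rats given 5 mg/kg intravenously, n = 3; pharmacokinetic parameters derived from plasma concentrations.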"}, "[2]": {"experiment": "AUC (0 to infinity) in Sprague-Dawley rat at 5 mg/kg, iv administered as single dose by LC-MS/MS analysis", "parameters": "dose 5 mg/kg, time infinity, route intravenous", "settings": "in vivo", "in_short": "as §1"}, "[3]": {"experiment": "Apparent volume of distribution in Sprague-Dawley rat at 5 mg/kg, iv administered as single dose by LC-MS/MS analysis", "settings": "in vivo, read-out: Vz", "in_short": "as §1"}, "[4]": {"experiment": "Clearance in Sprague-Dawley rat at 5 mg/kg, iv administered as single dose by LC-MS/MS analysis", "settings": "in vivo", "in_short": "as §1"}, "[5]": {"experiment": "MRT (0 to infinity) in Sprague-Dawley rat at 5 mg/kg, iv administered as single dose by LC-MS/MS analysis", "settings": "in vivo"}, "[6]": {"experiment": "Volume of distribution at steady state in Sprague-Dawley rat at 5 mg/kg, iv administered as single dose by LC-MS/MS analysis", "settings": "in vivo, read-out: Vdss"}, "[7]": {"experiment": "Tmax in Sprague-Dawley rat at 30 mg/kg, po by LC-MS/MS analysis", "settings": "in vivo", "in_short": "(§2)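 SD rats given a single oral gavage dose of 30 mg/kg, n = 3; plasma levels by LC-MS/MS; bioavailability computed against the 5 mg/kg intravenous arm.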"}, "[8]": {"experiment": "Cmax in Sprague-Dawley rat at 30 mg/kg, po by LC-MS/MS analysis", "parameters": "dose 30 mg/kg, route oral", "settings": "in vivo", "in_short": "(§3)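 SD rats, single oral gavage 30 mg/kg, n = 3; plasma and brain drug levels taken 1 h after dosing, measured by LC-MS/MS.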"}, "[9]": {"experiment": "AUC (0 to t) in Sprague-Dawley rat at 30 mg/kg, po by LC-MS/MS analysis", "settings": "in vivo"}, "[10]": {"experiment": "AUC (0 to infinity) in Sprague-Dawley rat at 30 mg/kg, po by LC-MS/MS analysis", "parameters": "dose 30 mg/kg, time infinity, route oral", "settings": "in vivo"}, "[11]": {"experiment": "MRT (0 to infinity) in Sprague-Dawley rat at 30 mg/kg, po by LC-MS/MS analysis", "settings": "in vivo", "in_short": "as §2"}, "[12]": {"experiment": "Oral bioavailability in Sprague-Dawley rat at 30 mg/kg by LC-MS/MS analysis", "settings": "in vivo", "in_short": "as §2"}, "[13]": {"experiment": "Drug uptake in Sprague-Dawley rat brain at 30 mg/kg, po after 1 hr by LC-MS/MS analysis", "settings": "read-out: Drug uptake", "in_short": "as §3"}},
  "data": [
    {"compound": "Cl.Oc1ccc2[nH]c(-c3ccc4c(Cl)cc(Cl)c(O)c4n3)cc2c1", "values": [
      {"measurement": "half-life", "setting": "[1]", "result": 55.8, "unit": "min"},
      {"measurement": "AUC(0-inf)", "setting": "[2]", "result": 2120, "unit": "ng·h/mL"},
      {"measurement": "Vd", "setting": "[3]", "result": 2.49, "unit": "L/kg"},
      {"measurement": "clearance", "setting": "[4]", "result": 39.3, "unit": "mL/min/kg"},
      {"measurement": "MRT inf", "setting": "[5]", "result": 24.6, "unit": "min"},
      {"measurement": "Vd", "setting": "[6]", "result": 0.954, "unit": "L/kg"},
      {"measurement": "Tmax", "setting": "[7]", "result": 30, "unit": "min"},
      {"measurement": "Cmax", "setting": "[8]", "result": 1000, "unit": "ng/mL"},
      {"measurement": "AUC(0-t)", "setting": "[9]", "result": 1500, "unit": "ng·h/mL"},
      {"measurement": "AUC(0-inf)", "setting": "[10]", "result": 1790, "unit": "ng·h/mL"},
      {"measurement": "MRT inf", "setting": "[11]", "result": 293, "unit": "min"},
      {"measurement": "bioavailability", "setting": "[12]", "result": 14.1, "unit": "%"},
      {"measurement": "concentration at 1 h", "setting": "[13]", "result": 579, "unit": "ng/g"}
    ]}
  ]
}
